The target of assay [1] is Neprilysin (Homo sapiens) (UniProt P08473). The experiment in a line: Inactivation constant for Neutral endopeptidase (NEP). Put shortly: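 Recombinant human NEP from CHO cells (>99% pure), 0.5 μM in 50 mM HEPES pH 7.4 with 10% p-dioxane, incubated at 25 °C with inactivator at 0.5–7.5 μM final. Aliquots diluted 1:100 into DAGNPG assay solution (50 mM Tris pH 7.4, 37 °C), fluorescence read at ex 342/em 562 nm. Pseudo-first-order kobs plotted double-reciprocally against inactivator concentration to give kinact and Km.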
Chain of Neprilysin (Homo sapiens) (P08473 whole entry): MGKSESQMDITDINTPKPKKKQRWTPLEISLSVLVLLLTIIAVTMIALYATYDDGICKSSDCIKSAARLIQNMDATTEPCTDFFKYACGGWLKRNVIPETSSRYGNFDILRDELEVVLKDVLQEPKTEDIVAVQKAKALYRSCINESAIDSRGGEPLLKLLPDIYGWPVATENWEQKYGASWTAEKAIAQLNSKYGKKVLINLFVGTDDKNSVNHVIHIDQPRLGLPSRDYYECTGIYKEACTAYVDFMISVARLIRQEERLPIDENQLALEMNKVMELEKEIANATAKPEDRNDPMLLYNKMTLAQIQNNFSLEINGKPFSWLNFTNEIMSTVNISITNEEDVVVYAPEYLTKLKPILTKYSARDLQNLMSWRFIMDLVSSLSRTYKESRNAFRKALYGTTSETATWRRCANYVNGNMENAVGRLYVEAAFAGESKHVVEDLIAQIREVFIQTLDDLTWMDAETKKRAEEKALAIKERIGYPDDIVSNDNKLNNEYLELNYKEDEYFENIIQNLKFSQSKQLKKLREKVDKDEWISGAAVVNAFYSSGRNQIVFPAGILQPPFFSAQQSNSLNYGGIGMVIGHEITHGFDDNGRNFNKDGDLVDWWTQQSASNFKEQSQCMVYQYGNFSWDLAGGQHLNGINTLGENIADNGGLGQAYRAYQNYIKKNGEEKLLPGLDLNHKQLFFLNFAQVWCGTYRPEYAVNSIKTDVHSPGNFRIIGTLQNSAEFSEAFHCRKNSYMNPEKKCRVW

A short description of assay [2]: Partition ratio expressed as ratio of catalytic constant to that of inactivation constant for (NEP). In a few lines:
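Partition ratio was found by titration. NEP at 0.5 μM in 50 mM HEPES pH 7.4 was mixed with inactivator at inactivator/NEP molar ratios from 1 up to 2600 or 6000, then stirred gently at 4 °C for 16 h. Aliquots were diluted 1:100 into DAGNPG assay solution and residual activity was measured fluorometrically. Controls lacked inactivator.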

The target of assay [3] is T1, Angiotensin-converting enzyme (Rattus norvegicus) (UniProt P47820).
T1 sequence (whole entry): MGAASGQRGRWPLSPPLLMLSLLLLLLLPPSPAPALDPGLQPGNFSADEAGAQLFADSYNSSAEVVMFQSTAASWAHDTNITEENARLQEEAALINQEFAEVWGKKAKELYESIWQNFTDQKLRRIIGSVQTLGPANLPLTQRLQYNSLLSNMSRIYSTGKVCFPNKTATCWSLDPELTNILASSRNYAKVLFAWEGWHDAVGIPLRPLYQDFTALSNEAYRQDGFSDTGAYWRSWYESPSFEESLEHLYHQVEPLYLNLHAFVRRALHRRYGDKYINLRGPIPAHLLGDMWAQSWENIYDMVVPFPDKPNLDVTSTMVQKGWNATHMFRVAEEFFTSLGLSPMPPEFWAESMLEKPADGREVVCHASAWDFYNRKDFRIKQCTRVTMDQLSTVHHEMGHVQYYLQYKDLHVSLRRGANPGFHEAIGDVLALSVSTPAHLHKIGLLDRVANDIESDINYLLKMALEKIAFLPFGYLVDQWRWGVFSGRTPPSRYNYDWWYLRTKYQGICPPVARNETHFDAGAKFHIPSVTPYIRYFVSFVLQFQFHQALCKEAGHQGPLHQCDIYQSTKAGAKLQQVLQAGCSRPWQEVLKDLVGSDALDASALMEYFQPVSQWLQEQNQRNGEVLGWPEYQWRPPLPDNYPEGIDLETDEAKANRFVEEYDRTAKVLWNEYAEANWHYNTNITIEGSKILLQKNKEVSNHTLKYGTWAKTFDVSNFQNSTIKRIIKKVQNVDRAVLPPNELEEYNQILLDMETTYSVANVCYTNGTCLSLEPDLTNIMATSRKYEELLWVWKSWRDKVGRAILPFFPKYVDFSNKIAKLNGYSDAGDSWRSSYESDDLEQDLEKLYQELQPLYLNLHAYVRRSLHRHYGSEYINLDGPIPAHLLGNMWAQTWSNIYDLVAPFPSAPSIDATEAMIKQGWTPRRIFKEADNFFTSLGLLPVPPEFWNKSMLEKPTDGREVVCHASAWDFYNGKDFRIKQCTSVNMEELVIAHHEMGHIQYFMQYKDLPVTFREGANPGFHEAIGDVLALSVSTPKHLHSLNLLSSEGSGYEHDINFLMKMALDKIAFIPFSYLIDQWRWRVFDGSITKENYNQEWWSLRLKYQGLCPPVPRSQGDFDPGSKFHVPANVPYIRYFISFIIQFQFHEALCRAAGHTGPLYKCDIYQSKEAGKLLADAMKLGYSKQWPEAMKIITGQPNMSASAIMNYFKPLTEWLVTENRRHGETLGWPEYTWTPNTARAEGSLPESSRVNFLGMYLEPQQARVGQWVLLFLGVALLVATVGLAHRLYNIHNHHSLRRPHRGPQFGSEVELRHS
The experiment in a line: Inactivation constant for angiotensin converting enzyme (ACE).

Assay [4] concerns the target Angiotensin-converting enzyme (Homo sapiens) (UniProt P12821). The experiment in a line: Partition ratio expressed as ratio of catalytic constant to that of inactivation constant for angiotensin converting enzyme (ACE).
The target of assay [5] is Neprilysin (Homo sapiens) (UniProt P08473).

Molecules are shown by their SMILES.

A word on the kinact: it is the rate constant of inactivation at saturating inhibitor.

Chain of Angiotensin-converting enzyme (Homo sapiens) (P12821 whole entry): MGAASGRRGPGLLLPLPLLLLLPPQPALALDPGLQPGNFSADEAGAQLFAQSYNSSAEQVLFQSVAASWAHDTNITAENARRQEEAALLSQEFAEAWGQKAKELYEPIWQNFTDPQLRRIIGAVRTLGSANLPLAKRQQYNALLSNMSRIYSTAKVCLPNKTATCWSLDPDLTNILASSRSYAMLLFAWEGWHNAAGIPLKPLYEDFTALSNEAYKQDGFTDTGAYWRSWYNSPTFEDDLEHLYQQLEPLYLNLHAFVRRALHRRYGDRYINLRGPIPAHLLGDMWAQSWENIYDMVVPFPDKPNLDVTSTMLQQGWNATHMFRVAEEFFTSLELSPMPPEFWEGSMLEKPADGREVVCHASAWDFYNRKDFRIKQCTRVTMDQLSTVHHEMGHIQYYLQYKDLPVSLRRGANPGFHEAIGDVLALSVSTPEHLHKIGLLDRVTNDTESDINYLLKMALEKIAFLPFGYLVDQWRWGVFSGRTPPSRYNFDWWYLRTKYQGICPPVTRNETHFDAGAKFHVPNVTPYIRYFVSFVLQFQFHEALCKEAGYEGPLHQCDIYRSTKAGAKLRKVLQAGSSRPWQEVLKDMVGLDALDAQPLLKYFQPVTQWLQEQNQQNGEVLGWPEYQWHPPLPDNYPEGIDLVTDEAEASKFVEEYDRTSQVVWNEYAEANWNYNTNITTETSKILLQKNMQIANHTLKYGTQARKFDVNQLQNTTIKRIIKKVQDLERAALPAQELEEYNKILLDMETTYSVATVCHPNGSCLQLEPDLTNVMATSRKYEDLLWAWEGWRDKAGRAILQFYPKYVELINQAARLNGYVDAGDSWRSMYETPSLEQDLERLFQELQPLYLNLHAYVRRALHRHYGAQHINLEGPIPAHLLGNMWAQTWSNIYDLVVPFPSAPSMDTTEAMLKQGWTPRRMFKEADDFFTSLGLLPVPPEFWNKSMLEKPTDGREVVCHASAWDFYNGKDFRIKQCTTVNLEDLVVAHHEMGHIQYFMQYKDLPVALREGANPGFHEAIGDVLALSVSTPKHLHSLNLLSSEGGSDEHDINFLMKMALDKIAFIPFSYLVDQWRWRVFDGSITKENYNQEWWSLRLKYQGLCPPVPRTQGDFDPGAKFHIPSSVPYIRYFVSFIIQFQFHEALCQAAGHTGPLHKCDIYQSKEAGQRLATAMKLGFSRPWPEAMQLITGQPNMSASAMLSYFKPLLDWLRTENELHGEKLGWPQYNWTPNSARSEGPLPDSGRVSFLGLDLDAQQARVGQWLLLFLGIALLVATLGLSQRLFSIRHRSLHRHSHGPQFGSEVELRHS

For the compound `N#CCC(=O)NC(Cc1ccccc1)C(=O)NC(Cc1ccccc1)C(=O)O` (stereo unspecified), the kinact in assay [1] is 0.022 min⁻¹; in assay [3], 0.08 min⁻¹. For the same compound, the K cat/Kinact in assay [2] worked out at 4700; in assay [4], 8300.
With `N#CCC(=O)CC(Cc1ccccc1)C(=O)NC(Cc1ccccc1)C(=O)O` (stereo unspecified), in assay [2], the K cat/Kinact was found to be 1340. The kinact in assay [5] was 0.071 min⁻¹.

The values are drawn from ChEMBL document CHEMBL1126768, “A mechanism-based inactivation study of neutral endopeptidase 24.11” (J Med Chem, 1993).
